# What was measured:
# Mus musculus = species on record: Mus musculus; assay: Anti-tetrabenazine (TBZ) activity, ability to prevent TBZ-induced ptosis in mice; type: functional
# Summary of the method: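 Mice; compound given by an unstated route some hours before tetrabenazine (the time is truncated). Five animals per dose, with at least three to five doses. Ptosis scored 75-120 min after tetrabenazine injection on the Rubin scale (eyes closed = 100).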
# Rattus norvegicus [1] = species on record: Rattus norvegicus; assay: cells; type: functional, organism-based, Synaptosomes; details: Brain, 3 h
# Rattus norvegicus [2] = species on record: Rattus norvegicus; assay: In vitro inhibition of norepinephrine uptake in rat brain synaptosomes using [3H]NE; type: functional, organism-based
Structure (SMILES),IC50 (Rattus norvegicus [1]) [nM],IC50 (Rattus norvegicus [2]) [nM],ED50 (Mus musculus) [mg/kg]
COc1ccc(C2CN(C)Cc3sc(C)cc32)cc1.Cl (configuration not stated),500,400,7.1
Cc1ccc(C2CN(C)Cc3sc(Br)cc32)cc1.Cl (configuration not stated),9000,640,7.4
Cl.Clc1cc2c(s1)CNCC2c1ccc(Br)cc1 (configuration not stated),> 10000,3600,> 40
Cc1ccc(C2CN(C)Cc3sc(CO)cc32)cc1.Cl (configuration not stated),1200,50,0.7
Cc1cc2c(s1)CN(C)CC2c1ccc(C(F)(F)F)cc1.Cl (configuration not stated),2050,7800,> 40
Cc1sc2c(c1Br)C(c1ccc(Br)cc1)CN(C)C2.Cl (configuration not stated),> 10000,7800,> 40
CCCCN1Cc2sccc2C(c2ccc(Cl)cc2)C1.Cl (configuration not stated),> 10000,> 10000,> 40
CC(=O)Nc1cc2c(s1)CN(C)CC2c1ccc(Cl)cc1.Cl (configuration not stated),600,570,35
Cc1cc2c(s1)CN(C)CC2c1ccc(O)cc1.Cl (configuration not stated),460,250,10
CCCc1cc2c(s1)CN(C)CC2c1ccc(Br)cc1.Cl (configuration not stated),860,990,40
Cl.c1ccc(C2CNCc3sccc32)cc1 (configuration not stated),> 10000,3000,> 40
COc1ccc(C2CN(C)Cc3sccc32)cc1OC.Cl (configuration not stated),300,> 10000,> 40
CN1Cc2sc([N+](=O)[O-])cc2C(c2ccc(Cl)cc2)C1 (configuration not stated),3350,800,> 40
COCc1cc2c(s1)CN(C)CC2c1ccc(Br)cc1 (configuration not stated),200,370,1.7
CN1Cc2c(N)cccc2C(c2ccccc2)C1 (configuration not stated) [NOMIFENSINE],–,–,1.7
CCC1(c2ccc(Br)cc2)CN(C)Cc2sc(C)cc21 (configuration not stated),> 10000,> 10000,> 40
CN1Cc2sc(C(C)(C)C)cc2C(c2ccc(Br)cc2)C1.Cl (configuration not stated),5700,1740,7
Cc1cc2c(s1)CNCC2c1ccc(Br)cc1.Cl (configuration not stated),1800,760,> 40
CN(C)CCCN1c2ccccc2CCc2ccccc21 [IMIPRAMINE],230,5000,2.3
CN1Cc2sc([N+](=O)[O-])cc2C(c2ccc(Br)cc2)C1.Cl (configuration not stated),2450,450,3.6
Cc1cc2c(s1)CN(C)CC2c1ccccc1.Cl (configuration not stated),8000,560,8.4
CN1Cc2sc(Cl)cc2C(c2ccc(Br)cc2)C1.Cl (configuration not stated),3500,1000,6.5
CN1Cc2sc(N)cc2C(c2ccc(Br)cc2)C1 (configuration not stated),90,130,7.4
CCc1cc2c(s1)CN(CC)CC2c1ccc(C)cc1.Cl (configuration not stated),1800,270,> 40
Cc1cc2c(s1)CN(C)CC2c1ccc(Br)cc1.Cl (configuration not stated),540,500,2.6

# Continued, in another order:
IC50 (Rattus norvegicus [1]) [nM],IC50 (Rattus norvegicus [2]) [nM],Structure (SMILES),ED50 (Mus musculus) [mg/kg]
780,1100,CCCc1cc2c(s1)CN(C)CC2c1ccc(F)cc1.Cl (configuration not stated),13
> 10000,3400,Cc1cc2c(s1)CN(C)CC2c1cccc(C(F)(F)F)c1.Cl (configuration not stated),> 40
4100,1600,CN1Cc2sc(Br)cc2C(c2ccc(Br)cc2)C1 (configuration not stated),0.8
> 10000,> 10000,Cc1cc2c(s1)CN(C)CC2c1c(Cl)cccc1Cl.Cl (configuration not stated),> 40
> 10000,3200,Oc1cccc(C2CNCc3sc(Cl)cc32)c1 (configuration not stated),> 40
> 10000,2300,CN1Cc2sc(Br)cc2C(c2ccccc2)C1.Cl (configuration not stated),6
210,180,CN1Cc2sc(N)cc2C(c2ccc(Cl)cc2)C1 (configuration not stated),> 40
> 10000,900,Cc1ccc(C2CN(C)Cc3sc(Cl)cc32)cc1.Cl (configuration not stated),5.9
5400,1600,CN1Cc2sc(Cl)cc2C(c2ccc(Cl)cc2)C1.Cl (configuration not stated),2.2
3550,190,Cc1cc2c(s1)CN(C)CC2c1ccc(Cl)cc1.Cl (configuration not stated),> 40
> 10000,1400,CN1Cc2sc(Cl)cc2C(c2ccccc2)C1.Cl (configuration not stated),> 40
3000,> 10000,CN1Cc2sccc2C(c2ccc(Cl)cc2Cl)C1.Cl (configuration not stated),> 40
3100,3400,Cc1cc2c(s1)CN(C)CC2(C)c1ccc(Br)cc1 (configuration not stated),40

# Source: ChEMBL document CHEMBL1122764, “Synthesis and antidepressant activity of 4-aryltetrahydrothieno[2,3-c]pyridine derivatives” (J Med Chem, 1984)
